Source: ChEMBL document CHEMBL4033681, “Lipase-catalyzed kinetic resolution as key step in the synthesis of enantiomerically pure σ ligands with 2-benzopyran structure” (Bioorg Med Chem, 2017)
Active and inactive are the calls of the source. The rule behind the calls is not given here.

How the values were obtained:
[1] = Displacement of [3H]-(+)-MK-801 from NMDA receptor PCP binding site in pig brain cortex membranes after 120 mins by microbeta scintillation counting method; assay type: cell membranes, Sus scrofa
[2] = molecular target: Sigma non-opioid intracellular receptor 1 (Cavia porcellus, UniProt Q60492); assay: Displacement of [3H]-(+)-pentazocine from sigma-1 receptor in guinea pig brain membranes after 120 mins by microbeta scintillation counting method; assay type: cell membranes, Membrane
Sigma non-opioid intracellular receptor 1, sequence (Q60492 whole entry): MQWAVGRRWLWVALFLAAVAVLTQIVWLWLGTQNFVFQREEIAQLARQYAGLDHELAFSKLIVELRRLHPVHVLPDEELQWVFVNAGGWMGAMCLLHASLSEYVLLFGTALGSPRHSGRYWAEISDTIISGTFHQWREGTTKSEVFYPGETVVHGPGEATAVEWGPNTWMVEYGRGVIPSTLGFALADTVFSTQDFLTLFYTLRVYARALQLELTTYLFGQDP

[3] = molecular target: T1, Sigma intracellular receptor 2 (Rattus norvegicus, UniProt Q5U3Y7); assay: Displacement of [3H]DTG from sigma-2 receptor in rat liver membranes after 120 mins by microbeta scintillation counting method; assay type: cell membranes, Membrane
T1 sequence (Q5U3Y7 whole entry): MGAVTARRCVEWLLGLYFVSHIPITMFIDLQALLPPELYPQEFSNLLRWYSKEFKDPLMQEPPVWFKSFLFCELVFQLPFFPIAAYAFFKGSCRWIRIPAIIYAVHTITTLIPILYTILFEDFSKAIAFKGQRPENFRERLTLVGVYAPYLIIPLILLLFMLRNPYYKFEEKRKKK

[4] = molecular target: T2, Sigma intracellular receptor 2 (Rattus norvegicus) (UniProt Q5U3Y7); assay: Displacement of [3H]DTG from sigma-2 receptor in rat liver membranes at 1 uM after 120 mins by microbeta scintillation counting method relative to control; assay type: cell membranes; settings: Membrane
T2 sequence (whole entry): T1 sequence (Q5U3Y7 whole entry)
How it was run: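 Rat liver homogenate was the receptor source, labelled with [³H]-di-o-tolylguanidine. Excess (+)-pentazocine was added to mask σ1 sites.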

[5] = molecular target: 3-beta-hydroxysteroid-Delta(8),Delta(7)-isomerase (Homo sapiens) (UniProt Q15125); assay: Inhibition of sterol-delta8/delta7-isomerase in human HL60 cells assessed as accumulation of cholesta-8,14-dienol at 50 uM after 24 hrs; assay type: cell-based
3-beta-hydroxysteroid-Delta(8),Delta(7)-isomerase (Homo sapiens), sequence (Q15125 whole entry): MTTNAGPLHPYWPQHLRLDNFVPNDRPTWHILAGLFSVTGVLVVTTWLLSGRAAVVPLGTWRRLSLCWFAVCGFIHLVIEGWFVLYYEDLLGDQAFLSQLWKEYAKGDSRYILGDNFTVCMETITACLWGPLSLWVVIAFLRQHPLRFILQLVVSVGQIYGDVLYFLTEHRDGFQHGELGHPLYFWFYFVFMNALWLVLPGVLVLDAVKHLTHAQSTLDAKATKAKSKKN
How it was run: (§1)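 HL-60 cells were screened for inhibition of post-squalene cholesterol-biosynthesis enzymes. Sterol pattern was checked at 1 µM test concentration, and cholesta-8,14-dienol accumulation was examined at 50 µM.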

[6] = molecular target: 3-beta-hydroxysteroid-Delta(8),Delta(7)-isomerase (Homo sapiens) (UniProt Q15125); assay: Inhibition of sterol-delta8/delta7-isomerase in human HL60 cells assessed as change in sterol pattern at 1 uM after 24 hrs; assay type: cell-based; how it was run: as §1
Yarrowia lipolytica [7] = assay: Inhibition of Yarrowia lipolytica DSM 1345 sterol-delta8/delta7-isomerase assessed as change in sterol pattern at 4 ug/ml after 48 hrs by GC-MS analysis
How it was run: (§2)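 Cellular assay in the model yeast Yarrowia lipolytica, with compounds at 4 µg/mL. Both growth and the sterol pattern were monitored as read-outs of fungal sterol-Δ8/Δ7-isomerase inhibition.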

Yarrowia lipolytica [8] = assay: Growth inhibition of Yarrowia lipolytica DSM 1345 at 4 ug/ml; assay type: functional; how it was run: as §2

IC50 [1] | Ki [2] | Ki [3] | SMILES | further results
> 10000 nM | 33 nM | 525 nM | COC(=O)C[C@H]1Cc2ccccc2[C@@H](CCN2CCC(c3ccccc3)CC2)O1 | 
> 10000 nM |  |  | OCC[C@H]1Cc2ccccc2C2(CCN(Cc3ccccc3)CC2)O1 | inhibition [4]: 21%
> 10000 nM | 56 nM | 260 nM | CCCCCCCCN1CCC2(CC1)O[C@H](CCO)Cc1ccccc12 | 
 |  |  | COC(=O)CC1Cc2ccccc2C(CCN2CCC(c3ccccc3)CC2)O1 (racemic) | inhibition [5]: Active; inhibition [6]: inactive; inhibition (Yarrowia lipolytica [7]): inactive; growth inhibition (GI) (Yarrowia lipolytica [8]): inactive
> 10000 nM | 556 nM |  | COC(=O)C[C@H]1Cc2ccccc2[C@@H](CCN2CCCCC2)O1 | inhibition [4]: 13%
> 10000 nM |  |  | OCC[C@@H]1Cc2ccccc2C2(CCN(Cc3ccccc3)CC2)O1 | inhibition [4]: 9%
> 10000 nM |  | 510 nM | OCC[C@H]1Cc2ccccc2C2(CCN(CC3CCCCC3)CC2)O1 | 
 |  |  | OCCC1Cc2ccccc2C2(CCN(CCCc3ccccc3)CC2)O1 (racemic) | inhibition [5]: Active; inhibition [6]: inactive; inhibition (Yarrowia lipolytica [7]): inactive; growth inhibition (GI) (Yarrowia lipolytica [8]): inactive
> 10000 nM | 860 nM |  | COC(=O)C[C@@H]1Cc2ccccc2[C@H](CCN2CCCCC2)O1 | inhibition [4]: 39%
> 10000 nM |  | 1220 nM | OCC[C@H]1Cc2ccccc2C2(CCN(CCCc3ccccc3)CC2)O1 | 
> 10000 nM |  | 519 nM | OCC[C@@H]1Cc2ccccc2C2(CCN(CCCc3ccccc3)CC2)O1 | 
> 10000 nM | 24 nM | 68 nM | CCCCCCCCN1CCC2(CC1)O[C@@H](CCO)Cc1ccccc12 | 
 |  |  | CCCCCCCCN1CCC2(CC1)OC(CCO)Cc1ccccc12 (racemic) | inhibition [5]: Active; inhibition [6]: inactive; inhibition (Yarrowia lipolytica [7]): inactive; growth inhibition (GI) (Yarrowia lipolytica [8]): inactive
> 10000 nM |  | 614 nM | OCC[C@@H]1Cc2ccccc2C2(CCN(CC3CCCCC3)CC2)O1 | 
> 10000 nM | 43 nM | 32 nM | COC(=O)C[C@@H]1Cc2ccccc2[C@H](CCN2CCC(c3ccccc3)CC2)O1 | 

SMILES | IC50 [1] | Ki [2] | Ki [3] | further results
FCC[C@@H]1OC2(CCN(Cc3ccccc3)CC2)c2ccccc21 |  | 2.3 nM |  | 
FCC[C@H]1OC2(CCN(Cc3ccccc3)CC2)c2ccccc21 |  | 0.57 nM |  | 
